Assay results from ChEMBL document CHEMBL1212768, “Screening and quantification of the expression of antibiotic resistance genes in Acinetobacter baumannii with a microarray” (2010).
In brackets after ≈: the same amount, converted by molar mass.

Key:
Assay type in all cases: functional
Acinetobacter baumannii [1] = experiment: Antibacterial activity against Acinetobacter baumannii CIP70-10 by antimicrobial susceptibility assay
Summary of the method: (§1)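 MICs measured by Etest on Mueller-Hinton agar. Disk diffusion on the same medium was used for susceptibility screening. Strains were grown at 37°C in brain heart infusion broth or agar. Mutants were picked from antibiotic gradient plates, taking colonies growing above the normal MIC. Those resistant to several drug classes by diffusion were kept.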

Acinetobacter baumannii [2] = experiment: Antibacterial activity against multidrug-resistant Acinetobacter baumannii AYE by antimicrobial susceptibility assay; summary of the method: as §1
Acinetobacter baumannii [3] = experiment: Antibacterial activity against Acinetobacter baumannii BM4454 by antimicrobial susceptibility assay; summary of the method: as §1
Acinetobacter baumannii [4] = experiment: Antibacterial activity against multidrug-resistant Acinetobacter baumannii BM4666 by antimicrobial susceptibility assay; summary of the method: as §1
Acinetobacter baumannii [5] = experiment: Antibacterial activity against multidrug-resistant Acinetobacter baumannii BM4665 by antimicrobial susceptibility assay; summary of the method: as §1
Acinetobacter baumannii [6] = experiment: Antibacterial activity against multidrug-resistant Acinetobacter baumannii BM4675 by antimicrobial susceptibility assay; summary of the method: as §1
Acinetobacter baumannii [7] = experiment: Antibacterial activity against Acinetobacter baumannii BM4587 by antimicrobial susceptibility assay; summary of the method: as §1
Acinetobacter baumannii [8] = experiment: Antibacterial activity against multidrug-resistant Acinetobacter baumannii BM4668 by antimicrobial susceptibility assay; summary of the method: as §1
Acinetobacter baumannii [9] = experiment: Antibacterial activity against Acinetobacter baumannii BM4467 by antimicrobial susceptibility assay; summary of the method: as §1
Acinetobacter baumannii [10] = experiment: Antibacterial activity against multidrug-resistant Acinetobacter baumannii BM4676 by antimicrobial susceptibility assay; summary of the method: as §1

Compound	MIC (Acinetobacter baumannii [1]) [mg/L]	MIC (Acinetobacter baumannii [2]) [mg/L]	MIC (Acinetobacter baumannii [3]) [mg/L]	MIC (Acinetobacter baumannii [4]) [mg/L]	MIC (Acinetobacter baumannii [5]) [mg/L]	MIC (Acinetobacter baumannii [6]) [mg/L]	MIC (Acinetobacter baumannii [7]) [mg/L]	MIC (Acinetobacter baumannii [8]) [mg/L]	MIC (Acinetobacter baumannii [9]) [mg/L]	MIC (Acinetobacter baumannii [10]) [mg/L]
GENTAMICIN	1.5	> 256	6	1.5	12	24	1	1.5	1.5	> 256
O=C(O)c1cn(C2CC2)c2cc(N3CCNCC3)c(F)cc2c1=O [CIPROFLOXACIN]	0.125 (≈ 0.377 µM)	> 32	> 32	0.38 (≈ 1.15 µM)	0.5 (≈ 1.51 µM)	> 32	0.094 (≈ 0.284 µM)	0.38 (≈ 1.15 µM)	0.125 (≈ 0.377 µM)	24 (≈ 72.4 µM)
CN(C)c1ccc(O)c2c1C[C@H]1C[C@H]3[C@H](N(C)C)C(O)=C(C(N)=O)C(=O)[C@@]3(O)C(O)=C1C2=O [MINOCYCLINE]	0.047 (≈ 0.103 µM)	0.5 (≈ 1.09 µM)	0.75 (≈ 1.64 µM)	0.19 (≈ 0.415 µM)	0.125 (≈ 0.273 µM)	8 (≈ 17.5 µM)	0.064 (≈ 0.14 µM)	0.125 (≈ 0.273 µM)	0.064 (≈ 0.14 µM)	1 (≈ 2.19 µM)
CO/N=C(\C(=O)N[C@@H]1C(=O)N2C(C(=O)[O-])=C(C[N+]3(C)CCCC3)CS[C@H]12)c1csc(N)n1 [CEFEPIME]	1.5 (≈ 3.12 µM)	> 256	3 (≈ 6.24 µM)	2 (≈ 4.16 µM)	8 (≈ 16.6 µM)	8 (≈ 16.6 µM)	0.75 (≈ 1.56 µM)	3 (≈ 6.24 µM)	1.5 (≈ 3.12 µM)	32 (≈ 66.6 µM)
C[C@@H](O)[C@H]1C(=O)N2C(C(=O)O)=C(SCCNC=N)C[C@H]12 [IMIPENEM ANHYDROUS]	0.25 (≈ 0.835 µM)	1 (≈ 3.34 µM)	0.25 (≈ 0.835 µM)	0.19 (≈ 0.635 µM)	0.5 (≈ 1.67 µM)	2 (≈ 6.68 µM)	0.19 (≈ 0.635 µM)	0.25 (≈ 0.835 µM)	0.25 (≈ 0.835 µM)	> 32
CO[C@H]1/C=C/O[C@@]2(C)Oc3c(C)c(O)c4c(O)c(c(/C=N/N5CCN(C)CC5)c(O)c4c3C2=O)NC(=O)/C(C)=C\C=C\[C@H](C)[C@H](O)[C@@H](C)[C@@H](O)[C@@H](C)[C@H](OC(C)=O)[C@@H]1C [RIFAMPIN]	4 (≈ 4.86 µM)	16 (≈ 19.4 µM)	2 (≈ 2.43 µM)	3 (≈ 3.65 µM)	1.5 (≈ 1.82 µM)	> 32	1.5 (≈ 1.82 µM)	3 (≈ 3.65 µM)	2 (≈ 2.43 µM)	2 (≈ 2.43 µM)
O=C(N[C@H](CO)[C@H](O)c1ccc([N+](=O)[O-])cc1)C(Cl)Cl [CHLORAMPHENICOL]	48 (≈ 149 µM)	> 256	> 256	> 256	> 256	> 256	96 (≈ 297 µM)	> 256	96 (≈ 297 µM)	128 (≈ 396 µM)
NC[C@H]1O[C@H](O[C@H]2[C@H](O)[C@@H](O[C@H]3O[C@H](CO)[C@@H](O)[C@H](N)[C@H]3O)[C@H](N)C[C@@H]2N)[C@H](N)C[C@@H]1O [TOBRAMYCIN]	2 (≈ 4.28 µM)	64 (≈ 137 µM)	4 (≈ 8.56 µM)	1 (≈ 2.14 µM)	16 (≈ 34.2 µM)	12 (≈ 25.7 µM)	0.75 (≈ 1.6 µM)	2 (≈ 4.28 µM)	1.5 (≈ 3.21 µM)	96 (≈ 205 µM)
CN(C)c1cc(NC(=O)CNC(C)(C)C)c(O)c2c1C[C@H]1C[C@H]3[C@H](N(C)C)C(O)=C(C(N)=O)C(=O)[C@@]3(O)C(O)=C1C2=O [TIGECYCLINE]	0.125 (≈ 0.213 µM)	1.5 (≈ 2.56 µM)	3 (≈ 5.12 µM)	0.38 (≈ 0.649 µM)	1.5 (≈ 2.56 µM)	1.5 (≈ 2.56 µM)	0.094 (≈ 0.161 µM)	0.5 (≈ 0.854 µM)	0.125 (≈ 0.213 µM)	1.5 (≈ 2.56 µM)
CCn1cc(C(=O)O)c(=O)c2cc(F)c(N3CCNCC3)cc21 [NORFLOXACIN]	2 (≈ 6.26 µM)	> 256	> 256	4 (≈ 12.5 µM)	12 (≈ 37.6 µM)	> 256	1.5 (≈ 4.7 µM)	4 (≈ 12.5 µM)	1.5 (≈ 4.7 µM)	192 (≈ 601 µM)
CO/N=C(\C(=O)N[C@@H]1C(=O)N2C(C(=O)O)=C(COC(C)=O)CS[C@H]12)c1csc(N)n1 [CEFOTAXIME]	12 (≈ 26.3 µM)	> 256	4 (≈ 8.78 µM)	6 (≈ 13.2 µM)	4 (≈ 8.78 µM)	> 256	3 (≈ 6.59 µM)	8 (≈ 17.6 µM)	4 (≈ 8.78 µM)	32 (≈ 70.3 µM)
CN(C)[C@@H]1C(O)=C(C(N)=O)C(=O)[C@@]2(O)C(O)=C3C(=O)c4c(O)cccc4[C@@](C)(O)[C@H]3C[C@@H]12 [TETRACYCLINE]	1 (≈ 2.25 µM)	64 (≈ 144 µM)	32 (≈ 72 µM)	8 (≈ 18 µM)	3 (≈ 6.75 µM)	32 (≈ 72 µM)	1.5 (≈ 3.38 µM)	8 (≈ 18 µM)	3 (≈ 6.75 µM)	12 (≈ 27 µM)
CCN[C@@H]1C[C@H](N)[C@@H](O[C@H]2OC(CN)=CC[C@H]2N)[C@H](O)[C@H]1O[C@H]1OC[C@](C)(O)[C@H](NC)[C@H]1O [NETILMICIN]	2 (≈ 4.21 µM)	48 (≈ 101 µM)	16 (≈ 33.6 µM)	1.5 (≈ 3.15 µM)	64 (≈ 135 µM)	32 (≈ 67.3 µM)	1.5 (≈ 3.15 µM)	2 (≈ 4.21 µM)	2 (≈ 4.21 µM)	12 (≈ 25.2 µM)
C[C@H]1[C@H](NC(=O)/C(=N\OC(C)(C)C(=O)O)c2csc(N)n2)C(=O)N1S(=O)(=O)O [AZTREONAM]	48 (≈ 110 µM)	> 256	16 (≈ 36.7 µM)	32 (≈ 73.5 µM)	6 (≈ 13.8 µM)	32 (≈ 73.5 µM)	12 (≈ 27.6 µM)	48 (≈ 110 µM)	32 (≈ 73.5 µM)	32 (≈ 73.5 µM)
CC(C)(O/N=C(\C(=O)N[C@@H]1C(=O)N2C(C(=O)[O-])=C(C[n+]3ccccc3)CS[C@H]12)c1csc(N)n1)C(=O)O [CEFTAZIDIME]	6 (≈ 11 µM)	> 256	6 (≈ 11 µM)	12 (≈ 22 µM)	3 (≈ 5.49 µM)	> 256	4 (≈ 7.32 µM)	16 (≈ 29.3 µM)	8 (≈ 14.6 µM)	> 256
CC1(C)S[C@@H]2[C@H](NC(=O)[C@H](C(=O)O)c3ccsc3)C(=O)N2[C@H]1C(=O)O [TICARCILLIN]	24 (≈ 62.4 µM)	> 256	8 (≈ 20.8 µM)	16 (≈ 41.6 µM)	2 (≈ 5.2 µM)	> 256	6 (≈ 15.6 µM)	24 (≈ 62.4 µM)	12 (≈ 31.2 µM)	> 256
NCC[C@H](O)C(=O)N[C@@H]1C[C@H](N)[C@@H](O[C@H]2O[C@H](CN)[C@@H](O)[C@H](O)[C@H]2O)[C@H](O)[C@H]1O[C@H]1O[C@H](CO)[C@@H](O)[C@H](N)[C@H]1O [AMIKACIN]	6 (≈ 10.2 µM)	96 (≈ 164 µM)	8 (≈ 13.7 µM)	6 (≈ 10.2 µM)	64 (≈ 109 µM)	96 (≈ 164 µM)	4 (≈ 6.83 µM)	8 (≈ 13.7 µM)	4 (≈ 6.83 µM)	> 256
